Where “and” joins values, the source holds several entries; their conditions need not be identical. Identical values can stand only once.
How the values were obtained:
Assay type in all cases: toxicity, cell-based
Fibroblast = assay: Multiplex assay against human fibroblast
Outline: (§1)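 Cells stained live at seeding with Hoechst33342, BioTracker Green Microtubule Cytoskeleton Dye, MitoTracker Red and Annexin V Alexa Fluor 680 were imaged on a CQ1 microscope at 37°C and 5% CO2 after compound addition. Their classification by CellPathfinder machine-learning gating ran from Hoechst high-intensity objects versus normal cells, to healthy, pyknosed or fragmented nuclei among normal cells, to mitotic or apoptotic among pyknosed cells. Tubulin, mitochondrial-mass and membrane-permeability phenotypes are per cents of healthy-nucleus cells.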

HEK-293T = assay: Multiplex assay against HEK293T; conditions: human; outline: as §1
U2OS = assay: Multiplex assay against U2OS; conditions: human; outline: as §1
[1] = 12 h, 1 µM, compound concentration 1 uM
[2] = 12 h, 10 µM, compound concentration 10 uM
[3] = 24 h, 1 µM, compound concentration 1 uM
[4] = 24 h, 10 µM, compound concentration 10 uM
[5] = 48 h, 1 µM, compound concentration 1 uM
[6] = 48 h, 10 µM, compound concentration 10 uM

For CSCC[C@H](NC=O)C(=O)N[C@@H](CC(C)C)C(=O)N[C@@H](Cc1ccccc1)C(=O)O, the “Population Fragmented Nuclei (%)” value (Fibroblast; [1]) was 18% and 29%, the “Population Healthy Nuclei (%)” value (Fibroblast; [1]) was 69% and 51% and the “Population Mitochondria Different-Phenotype (%)” value (Fibroblast; [1]) was 3% and 4%. For the same compound, the “Population Tubulin-Different-Phenotype (%)” value (Fibroblast; [1]) was 26% and 39%, the “Total Cell Count” value (Fibroblast; [1]) was 182 and 175 and the “Population Fragmented Nuclei (%)” value (Fibroblast; [2]) was 27%. For the same compound, the “Population Healthy Nuclei (%)” value (Fibroblast; [2]) was 39%, the “Population Hoechst High Intensity Objects (%)” value (Fibroblast; [2]) was 38% and the “Population Membrane Permeable-Phenotype (%)” value (Fibroblast; [2]) was 9%. For the same compound, the “Population Mitochondria Different-Phenotype (%)” value (Fibroblast; [2]) was 5% and 3%, the “Population Normal (%)” value (Fibroblast; [2]) was 61% and the “Population Tubulin-Different-Phenotype (%)” value (Fibroblast; [2]) was 24% and 35%. For the same compound, the “Total Cell Count” value (Fibroblast; [2]) was 112 and 315, the “Population Fragmented Nuclei (%)” value (Fibroblast; [3]) was 35% and the “Population Healthy Nuclei (%)” value (Fibroblast; [3]) was 73% and 46%. For the same compound, the “Population Hoechst High Intensity Objects (%)” value (Fibroblast; [3]) was 7%, the “Population Mitochondria Different-Phenotype (%)” value (Fibroblast; [3]) was 4% and 9% and the “Population Normal (%)” value (Fibroblast; [3]) was 92%. The “Population Tubulin-Different-Phenotype (%)” value (Fibroblast; [3]) was 18% and 43%, the “Total Cell Count” value (Fibroblast; [3]) was 173 and 179 and the “Population Fragmented Nuclei (%)” value (Fibroblast; [4]) was 19%. For the same compound, the “Population Healthy Nuclei (%)” value (Fibroblast; [4]) was 38%, the “Population Hoechst High Intensity Objects (%)” value (Fibroblast; [4]) was 32% and the “Population Membrane Permeable-Phenotype (%)” value (Fibroblast; [4]) was 3%. For the same compound, the “Population Mitochondria Different-Phenotype (%)” value (Fibroblast; [4]) was 7% and 10%, the “Population Normal (%)” value (Fibroblast; [4]) was 67% and the “Population Tubulin-Different-Phenotype (%)” value (Fibroblast; [4]) was 25% and 47%. For the same compound, the “Total Cell Count” value (Fibroblast; [4]) was 107 and 230, the “Population Fragmented Nuclei (%)” value (Fibroblast; [5]) was 16% and 36% and the “Population Healthy Nuclei (%)” value (Fibroblast; [5]) was 69% and 47%. For the same compound, the “Population Mitochondria Different-Phenotype (%)” value (Fibroblast; [5]) was 1% and 8%, the “Population Tubulin-Different-Phenotype (%)” value (Fibroblast; [5]) was 21% and 54% and the “Total Cell Count” value (Fibroblast; [5]) was 184 and 174. The “Population Fragmented Nuclei (%)” value (Fibroblast; [6]) was 18%, the “Population Healthy Nuclei (%)” value (Fibroblast; [6]) was 44% and the “Population Hoechst High Intensity Objects (%)” value (Fibroblast; [6]) was 29%. For the same compound, the “Population Membrane Permeable-Phenotype (%)” value (Fibroblast; [6]) was 4%, the “Population Mitochondria Different-Phenotype (%)” value (Fibroblast; [6]) was 4% and 1% and the “Population Normal (%)” value (Fibroblast; [6]) was 70%. The “Population Tubulin-Different-Phenotype (%)” value (Fibroblast; [6]) was 24% and 47%, the “Total Cell Count” value (Fibroblast; [6]) was 110 and 231 and the “Population Apoptotic (%)” value (HEK-293T; [1]) was 28%. For the same compound, the “Population Mitochondria Different-Phenotype (%)” value (HEK-293T; [1]) was 47% and 57%, the “Population Mitotic Cells (%)” value (HEK-293T; [1]) was 71% and the “Population Tubulin-Different-Phenotype (%)” value (HEK-293T; [1]) was 23% and 16%. The “Total Cell Count” value (HEK-293T; [1]) was 466 and 437, the “Population Apoptotic (%)” value (HEK-293T; [2]) was 54% and the “Population Mitochondria Different-Phenotype (%)” value (HEK-293T; [2]) was 52% and 64%. For the same compound, the “Population Mitotic Cells (%)” value (HEK-293T; [2]) was 45%, the “Population Tubulin-Different-Phenotype (%)” value (HEK-293T; [2]) was 37% and 31% and the “Total Cell Count” value (HEK-293T; [2]) was 366 and 375. For the same compound, the “Population Apoptotic (%)” value (HEK-293T; [3]) was 21%, the “Population Mitochondria Different-Phenotype (%)” value (HEK-293T; [3]) was 21% and 37% and the “Population Mitotic Cells (%)” value (HEK-293T; [3]) was 78%. The “Population Tubulin-Different-Phenotype (%)” value (HEK-293T; [3]) was 14% and 12%, the “Total Cell Count” value (HEK-293T; [3]) was 679 and 550 and the “Population Apoptotic (%)” value (HEK-293T; [4]) was 25% and 36%. For the same compound, the “Population Mitochondria Different-Phenotype (%)” value (HEK-293T; [4]) was 38% and 53%, the “Population Mitotic Cells (%)” value (HEK-293T; [4]) was 75% and 64% and the “Population Tubulin-Different-Phenotype (%)” value (HEK-293T; [4]) was 25% and 22%. The “Total Cell Count” value (HEK-293T; [4]) was 479 and 490, the “Population Apoptotic (%)” value (HEK-293T; [5]) was 29% and 20% and the “Population Mitochondria Different-Phenotype (%)” value (HEK-293T; [5]) was 12% and 17%. The “Population Mitotic Cells (%)” value (HEK-293T; [5]) was 79%, the “Population Tubulin-Different-Phenotype (%)” value (HEK-293T; [5]) was 12% and the “Total Cell Count” value (HEK-293T; [5]) was 1154 and 838. For the same compound, the “Population Apoptotic (%)” value (HEK-293T; [6]) was 28% and 36%, the “Population Mitochondria Different-Phenotype (%)” value (HEK-293T; [6]) was 24% and 28% and the “Population Mitotic Cells (%)” value (HEK-293T; [6]) was 71% and 63%. For the same compound, the “Population Tubulin-Different-Phenotype (%)” value (HEK-293T; [6]) was 12% and 14%, the “Total Cell Count” value (HEK-293T; [6]) was 704 and 674 and the “Population Apoptotic (%)” value (U2OS; [1]) was 73% and 100%. For the same compound, the “Population Fragmented Nuclei (%)” value (U2OS; [1]) was 29% and 17%, the “Population Healthy Nuclei (%)” value (U2OS; [1]) was 75% and the “Population Mitochondria Different-Phenotype (%)” value (U2OS; [1]) was 4% and 3%. The “Total Cell Count” value (U2OS; [1]) was 254 and 135, the “Population Apoptotic (%)” value (U2OS; [2]) was 69% and 90% and the “Population Fragmented Nuclei (%)” value (U2OS; [2]) was 23% and 16%. The “Population Healthy Nuclei (%)” value (U2OS; [2]) was 70% and 74%, the “Population Membrane Permeable-Phenotype (%)” value (U2OS; [2]) was 4% and the “Population Mitochondria Different-Phenotype (%)” value (U2OS; [2]) was 1% and 2%. For the same compound, the “Population Mitotic Cells (%)” value (U2OS; [2]) was 30%, the “Total Cell Count” value (U2OS; [2]) was 202 and 123 and the “Population Apoptotic (%)” value (U2OS; [3]) was 91% and 90%. For the same compound, the “Population Fragmented Nuclei (%)” value (U2OS; [3]) was 24% and 17%, the “Population Healthy Nuclei (%)” value (U2OS; [3]) was 75% and the “Population Mitochondria Different-Phenotype (%)” value (U2OS; [3]) was 3% and 0%. For the same compound, the “Population Mitotic Cells (%)” value (U2OS; [3]) was 8%, the “Total Cell Count” value (U2OS; [3]) was 288 and 147 and the “Population Apoptotic (%)” value (U2OS; [4]) was 76% and 100%. For the same compound, the “Population Fragmented Nuclei (%)” value (U2OS; [4]) was 23% and 19%, the “Population Healthy Nuclei (%)” value (U2OS; [4]) was 68% and 70% and the “Population Membrane Permeable-Phenotype (%)” value (U2OS; [4]) was 8%. The “Population Mitochondria Different-Phenotype (%)” value (U2OS; [4]) was 1% and 2%, the “Population Mitotic Cells (%)” value (U2OS; [4]) was 23% and 0% and the “Total Cell Count” value (U2OS; [4]) was 247 and 147. The “Population Fragmented Nuclei (%)” value (U2OS; [5]) was 16% and 18%, the “Population Healthy Nuclei (%)” value (U2OS; [5]) was 75% and 68% and the “Population Membrane Permeable-Phenotype (%)” value (U2OS; [5]) was 4%. The “Population Mitochondria Different-Phenotype (%)” value (U2OS; [5]) was 3% and 1%, the “Total Cell Count” value (U2OS; [5]) was 411 and 202 and the “Population Apoptotic (%)” value (U2OS; [6]) was 90% and 100%. For the same compound, the “Population Fragmented Nuclei (%)” value (U2OS; [6]) was 20% and 53%, the “Population Healthy Nuclei (%)” value (U2OS; [6]) was 70% and 25% and the “Population Mitotic Cells (%)” value (U2OS; [6]) was 9% and 0%.

Source: ChEMBL document CHEMBL5724801, “EUbOPEN Chemogenomics Library - Multiplex” (2024)
